In ChEMBL document CHEMBL1177791, “Discovery of piperidin-4-yl-aminopyrimidines as HIV-1 reverse transcriptase inhibitors. N-benzyl derivatives with broad potency against resistant mutant viruses” (Bioorg Med Chem Lett, 2010):

Assays:
[1] = target: Human immunodeficiency virus type 1 reverse transcriptase (Human immunodeficiency virus 1, UniProt Q72547, K103N/Y181C); test: Inhibition of HIV1 reverse transcriptase K103N/Y181C double mutant by SPA heteropolymeric assay
Procedure, shortened: (§1)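 Recombinant mutant RT, heteropolymeric assay of RNA-dependent DNA polymerase activity. Uses a biotinylated primer oligonucleotide and tritiated dNTP substrate. Newly synthesized DNA is captured via the biotinylated primer on streptavidin-coated scintillation proximity beads and counted. Reported as IC50.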

[2] = target: Human immunodeficiency virus type 1 reverse transcriptase (Human immunodeficiency virus 1, UniProt Q72547, Y188L); test: Inhibition of HIV1 reverse transcriptase Y188L mutant by SPA heteropolymeric assay; procedure, shortened: as §1
[3] = target: Human immunodeficiency virus type 1 reverse transcriptase (Human immunodeficiency virus 1, UniProt Q72547); test: Inhibition of wild type HIV1 reverse transcriptase by SPA heteropolymeric assay
Procedure, shortened: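 Recombinant RT, heteropolymeric assay of RNA-dependent DNA polymerase activity with biotinylated primer oligonucleotide and tritiated dNTP substrate; new DNA quantified by capturing biotinylated primer on streptavidin-coated SPA beads; IC50 reported.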

[4] = system: Human immunodeficiency virus 1; test: Antiviral activity against HIV1 expressing reverse transcriptase K103N/Y181C double mutant infected in human MT4 cells assessed as reduction in virus-induced cytopathic effect; format: functional, organism-based; details: Human immunodeficiency virus 1, MT4
Procedure, shortened: (§2)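 Compound incubated with HIV-1-infected MT4 cells in medium containing 10% fetal bovine serum. Read-out was reduction of viral cytopathic effect on the cells, reported as EC50.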

[5] = system: Human immunodeficiency virus 1; test: Antiviral activity against HIV1 expressing reverse transcriptase Y188L mutant infected in human MT4 cells assessed as reduction in virus-induced cytopathic effect; format: functional, organism-based; details: Human immunodeficiency virus 1, MT4; procedure, shortened: as §2
[6] = system: Human immunodeficiency virus 1; test: Antiviral activity against HIV1 infected in human MT4 cells assessed as reduction in virus-induced cytopathic effect; format: functional, organism-based; details: Human immunodeficiency virus 1, MT4
[7] = system: Human immunodeficiency virus 1; test: Antiviral activity against wild type HIV1 infected in human MT4 cells assessed as reduction in virus-induced cytopathic effect in presence of 40 % human serum; format: functional, organism-based; details: Human immunodeficiency virus 1, MT4
[8] = system: Human immunodeficiency virus 1; test: Antiviral activity against HIV1 expressing reverse transcriptase V106A mutant infected in human MT4 cells assessed as reduction in virus-induced cytopathic effect; format: functional, organism-based; details: Human immunodeficiency virus 1, MT4; procedure, shortened: as §2
[9] = system: Human immunodeficiency virus 1; test: Antiviral activity against HIV1 expressing reverse transcriptase G190A mutant infected in human MT4 cells assessed as reduction in virus-induced cytopathic effect; format: functional, organism-based; details: Human immunodeficiency virus 1, MT4; procedure, shortened: as §2
[10] = system: Human immunodeficiency virus 1; test: Antiviral activity against HIV1 expressing reverse transcriptase K103N/L100I double mutant infected in human MT4 cells assessed as reduction in virus-induced cytopathic effect; format: functional, organism-based; details: Human immunodeficiency virus 1, MT4; procedure, shortened: as §2
[11] = system: Human immunodeficiency virus 1; test: Antiviral activity against wild type HIV1 infected in human MT4 cells assessed as reduction in virus-induced cytopathic effect in presence of 10 % fetal bovine serum; format: functional, organism-based; details: Human immunodeficiency virus 1, MT4

Row | SMILES | IC50 [1] | IC50 [2] | IC50 [3] | IC50 [4] | IC50 [5] | IC50 [6] | IC50 [7] | IC50 [8] | IC50 [9] | IC50 [10] | IC50 [11]
1 | Cc1cc(C#N)cc(C)c1Oc1nc(NC2CCN(Cc3ccc(C#N)cc3)CC2)ncc1Br | 18 nM | 41 nM | 21 nM | – | – | – | – | – | – | – | –
2 | Cc1cc(C#N)cc(C)c1Oc1ccnc(NC2CCN(Cc3ccc(S(C)(=O)=O)cc3)CC2)n1 | 50 nM | 72 nM | 34 nM | 20.2 nM | 16.9 nM | – | – | – | – | – | –
3 | Cc1cc(C#N)cc(C)c1Oc1nc(NC2CCN(Cc3ccc(C(N)=O)cc3Cl)CC2)ncc1Br | 69 nM | 519 nM | 131 nM | 52.7 nM | 30.2 nM | 41.5 nM | – | – | – | – | –
4 | Cc1cc(C#N)cc(C)c1Oc1nc(NC2CCN(Cc3ccc(S(C)(=O)=O)cc3Cl)CC2)ncc1Br | 28 nM | 216 nM | 45 nM | 7.3 nM | 2.8 nM | 6.1 nM | 48.7 nM | 2 nM | 1.8 nM | 5.9 nM | 6.1 nM
5 | Cc1cc(C#N)cc(C)c1Oc1ccnc(NC2CCN(Cc3ccc(S(N)(=O)=O)cc3Cl)CC2)n1 | 25 nM | 105 nM | 84 nM | 21.4 nM | 1.4 nM | 4.4 nM | – | – | – | – | –
6 | Cc1cc(C#N)cc(C)c1Oc1nc(NC2CCN(Cc3ccc(Cl)cc3)CC2)ncc1Br | 129 nM | 793 nM | 152 nM | – | – | – | – | – | – | – | –
7 | Cc1cc(C#N)cc(C)c1Oc1nc(NC2CCN(Cc3ccccc3)CC2)ncc1Br | 15 nM | 70 nM | 19 nM | > 100 nM | 9.1 nM | 6.5 nM | – | – | – | – | –
8 | Cc1cc(C#N)cc(C)c1Oc1nc(NC2CCN(Cc3ccccc3C#N)CC2)ncc1Br | 62 nM | 43 nM | 29 nM | – | – | – | – | – | – | – | –
9 | Cc1cc(C#N)cc(C)c1Oc1nc(NC2CCN(Cc3ccc(S(C)(=O)=O)cc3)CC2)ncc1Br | 14 nM | 28 nM | 28 nM | 35.7 nM | < 1.2 nM | 5.2 nM | – | – | – | – | –
10 | Cc1cc(C#N)cc(C)c1Oc1ccnc(NC2CCN(Cc3ccc(S(C)(=O)=O)cc3Cl)CC2)n1 | 30 nM | 263 nM | 22 nM | 67.2 nM | 46.5 nM | 24.6 nM | – | – | – | – | –
11 | Cc1cc(C#N)cc(C)c1Oc1nc(NC2CCN(Cc3cccc(C#N)c3)CC2)ncc1Br | 27 nM | 37 nM | 23 nM | – | – | – | – | – | – | – | –
12 | Cc1cc(C#N)cc(C)c1Oc1nc(NC2CCN(c3ccccc3)C2)ncc1Br (centres undefined) | > 1000 nM | 718 nM | 67 nM | – | – | – | – | – | – | – | –
13 | Cc1cc(C#N)cc(C)c1Oc1ccnc(NC2CCN(Cc3ccccc3)CC2)n1 | 216 nM | 372 nM | 87 nM | > 100 nM | 43.6 nM | 3.3 nM | – | – | – | – | –
14 | Cc1cc(C#N)cc(C)c1Oc1ccnc(NCCC(=O)Nc2ccc(S(N)(=O)=O)cc2Cl)n1 | > 1000 nM | > 10000 nM | 900 nM | – | – | – | – | – | – | – | –
15 | Cc1cc(C#N)cc(C)c1Oc1nc(NC2CCN(Cc3ccc(S(N)(=O)=O)cc3Cl)CC2)ncc1Br | 21 nM | 208 nM | 90 nM | 18.9 nM | 3.2 nM | 9.9 nM | 61.5 nM | 2.3 nM | 6 nM | 9.1 nM | 9.9 nM
16 | Cc1cc(C#N)cc(C)c1Oc1nc(NC2CCN(Cc3ccc(C#N)cc3Cl)CC2)ncc1Br | 159 nM | – | 146 nM | 67.4 nM | 11.6 nM | 17.6 nM | – | – | – | – | –
17 | Cc1cc(C#N)cc(C)c1Oc1nc(NC2CCN(Cc3cccc(Cl)c3)CC2)ncc1Br | 229 nM | – | 241 nM | – | – | – | – | – | – | – | –
18 | Cc1cc(C#N)cc(C)c1Oc1nc(NC2CCN(c3ccccc3)CC2)ncc1Br | 112 nM | 334 nM | 192 nM | – | – | – | – | – | – | – | –
19 | Cc1cc(C#N)cc(C)c1Oc1nc(NC2CCN(Cc3ccc(C(=O)O)cc3Cl)CC2)ncc1Br | 28 nM | 86 nM | 32 nM | 74.2 nM | – | 3.9 nM | – | – | – | – | –
20 | O=C1Nc2ccc(Cl)cc2[C@@](C#CC2CC2)(C(F)(F)F)O1 [EFAVIRENZ] | – | – | – | – | > 1000 nM | – | – | 5.7 nM | 6 nM | > 500 nM | –
21 | Cc1cc(C#N)cc(C)c1Oc1nc(Nc2ccc(C#N)cc2)nc(N)c1Br [ETRAVIRINE] | – | – | – | – | 3.1 nM | – | 25.9 nM | – | 1.1 nM | 9.5 nM | –
